From ChEMBL document CHEMBL1125337, “Synthesis and antibacterial activity of a series of basic amides of teicoplanin and deglucoteicoplanin with polyamines” (J Med Chem, 1992)
Values after ≈ are worked out from the molar mass of the structure shown.

What was measured:
Streptococcus pyogenes [1] = assay: Minimum inhibitory concentration against Streptococcus pyogenes L 49; format: functional
Procedure, shortened: (§1)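 MIC (µg/mL) by microbroth dilution in Todd-Hewitt broth, final inoculum 10^4 cfu/mL, incubated 24 h at 37 °C in air.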

Streptococcus pyogenes [2] = assay: Minimum inhibitory concentration of compound was determined against Streptococcus pyogenes L 49 in mouse; format: functional
Klebsiella pneumoniae [3] = assay: Minimum inhibitory concentration of compound was determined against Klebsiella pneumoniae L 1481; format: functional
Procedure, shortened: (§2)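 MIC (µg/mL) by microbroth dilution in Iso-Sensitest broth; final inoculum 10^4 cfu/mL; 24 h at 37 °C in air.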

Enterococcus faecalis = assay: Minimum inhibitory concentration against Enterococcus faecalis ATCC 7080; format: functional
Procedure, shortened: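 Microbroth dilution MIC (µg/mL), final inoculum 10^4 cfu/mL, incubated 24 h at 37 °C in air.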

Pseudomonas aeruginosa [4] = assay: Minimum inhibitory concentration against Pseudomonas aeruginosa ATCC 10145; format: functional; procedure, shortened: as §2
Bacteroides fragilis [5] = assay: Minimum inhibitory concentration of compound was determined against Bacteroides fragilis L 1010; format: functional
Procedure, shortened: (§3)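 Microbroth dilution MIC (µg/mL) in Wilkins-Chalgren broth, final inoculum 10^5 cfu/mL, incubated 48 h in an anaerobic chamber.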

Escherichia coli [6] = assay: Minimum inhibitory concentration against Escherichia coli L 47; format: functional; procedure, shortened: as §2
Bacteroides fragilis [7] = assay: Minimum inhibitory concentration of compound was determined against Bacteroides fragilis L 1236; format: functional; procedure, shortened: as §3
Enterobacter cloacae [8] = assay: Minimum inhibitory concentration of compound was determined against Enterobacter cloacae L 1504; format: functional; procedure, shortened: as §2
[9] = tested on: Staphylococcus haemolyticus; assay: Minimum inhibitory concentration against Staphylococcus haemolyticus L 602; format: functional; procedure, shortened: as §2
Streptococcus pyogenes [10] = assay: Efficacy of compound administered subcutaneously against Streptococcus pyogenes L 49 Septicemia in mouse; format: functional; details: sc
Procedure, shortened: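 Mice were infected intraperitoneally with about 10^5 Strep. pyogenes L 49 cells, about 100 times the 50% lethal dose. Groups of 5–8 mice were treated once right after challenge, by the route stated in the line. ED50 (mg/kg) was derived from percentage survival at each dose on day 7 (Spearman-Kärber).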

Pseudomonas aeruginosa [11] = assay: Minimum inhibitory concentration of compound was determined against Pseudomonas aeruginosa L 1138; format: functional; procedure, shortened: as §2
Enterobacter cloacae [12] = assay: Minimum inhibitory concentration of compound was determined against Enterobacter cloacae L 1485; format: functional; procedure, shortened: as §2
[13] = tested on: Staphylococcus epidermidis; assay: Minimum inhibitory concentration against Staphylococcus epidermidis ATCC 12228; format: functional; procedure, shortened: as §2
Staphylococcus aureus = assay: Minimum inhibitory concentration against Staphylococcus aureus L 165; format: functional; procedure, shortened: as §2
Escherichia coli [14] = assay: Minimum inhibitory concentration of compound was determined against Escherichia coli L 1347; format: functional; procedure, shortened: as §2
Serratia marcescens [15] = assay: Minimum inhibitory concentration of compound was determined against Serratia marcescens L 1488; format: functional; procedure, shortened: as §2
Shigella sonnei = assay: Minimum inhibitory concentration of compound was determined against Shigella sonnei L 363; format: functional; procedure, shortened: as §2
Escherichia coli [16] = assay: Minimum inhibitory concentration of compound was determined against Escherichia coli L 1572; format: functional; procedure, shortened: as §2
Streptococcus pneumoniae = assay: Minimum inhibitory concentration against Streptococcus pneumoniae L 44; format: functional; procedure, shortened: as §1
Shigella dysenteriae = assay: Minimum inhibitory concentration of compound was determined against Shigella dysentariae L155; format: functional
Proteus mirabilis [17] = assay: Minimum inhibitory concentration of compound was determined against Proteus mirabilis L 1356; format: functional; procedure, shortened: as §2
Escherichia coli [18] = assay: Minimum inhibitory concentration of compound was determined against Escherichia coli L 1536; format: functional; procedure, shortened: as §2
Escherichia coli [19] = assay: Minimum inhibitory concentration of compound was determined against Escherichia coli L 1153; format: functional; procedure, shortened: as §2
Pseudomonas aeruginosa [20] = assay: Minimum inhibitory concentration of compound was determined against Pseudomonas aeruginosa L 1533; format: functional; procedure, shortened: as §2
Pseudomonas aeruginosa [21] = assay: Minimum inhibitory concentration of compound was determined against Pseudomonas aeruginosa L 1348; format: functional; procedure, shortened: as §2
Serratia marcescens [22] = assay: Minimum inhibitory concentration of compound was determined against Serratia marcescens L 1506; format: functional; procedure, shortened: as §2
Klebsiella pneumoniae [23] = assay: Minimum inhibitory concentration of compound was determined against Klebsiella pneumoniae L 1499; format: functional; procedure, shortened: as §2
Escherichia coli [24] = assay: Minimum inhibitory concentration of compound was determined against Escherichia coli L 1513; format: functional; procedure, shortened: as §2
Proteus vulgaris [25] = assay: Minimum inhibitory concentration against Proteus vulgaris ATCC 881; format: functional; procedure, shortened: as §2
Salmonella typhimurium = assay: Minimum inhibitory concentration of compound was determined against Salmonella Typhimurium L 35; format: functional, Salmonella enterica subsp. enterica serovar Typhimurium; details: Salmonella enterica; procedure, shortened: as §2
Proteus mirabilis [26] = assay: Minimum inhibitory concentration of compound was determined against Proteus mirabilis L 1157; format: functional; procedure, shortened: as §2
Bacteroides fragilis [27] = assay: Minimum inhibitory concentration of compound was determined against Bacteroides fragilis L 1011; format: functional; procedure, shortened: as §3
Proteus vulgaris [28] = assay: Minimum inhibitory concentration of compound was determined against Proteus vulgaris L 1539; format: functional; procedure, shortened: as §2
Pseudomonas aeruginosa [29] = assay: Minimum inhibitory concentration of compound was determined against Pseudomonas aeruginosa L 1498; format: functional; procedure, shortened: as §2
Escherichia coli [30] = assay: Minimum inhibitory concentration of compound was determined against Escherichia coli L 1484; format: functional; procedure, shortened: as §2
[31] = Association constant to Ac2-L-Lys-D-Ala-D-Ala determined at pH 9; Value ranges from 5E4-7.5E4

CNCCCN(C)C(=O)[C@H]1NC(=O)[C@H]2NC(=O)[C@H](NC(=O)[C@@H]3NC(=O)[C@H]4NC(=O)[C@@H](Cc5ccc(c(Cl)c5)Oc5cc3cc(c5O)Oc3ccc(cc3Cl)[C@H]2O)NC(=O)[C@H](N)c2ccc(O)c(c2)Oc2cc(O)cc4c2)c2ccc(O)c(c2)-c2c(O)cc(O)cc21
MIC (Streptococcus pyogenes [1]): 0.063 µg/mL (≈ 0.0491 µM) | MIC (Streptococcus pyogenes [2]): 0.06 µg/mL (≈ 0.0468 µM) | MIC (Klebsiella pneumoniae [3]): 16 µg/mL (≈ 12.5 µM) | MIC (Enterococcus faecalis): 0.125 µg/mL (≈ 0.0974 µM) | MIC (Pseudomonas aeruginosa [4]): 16 µg/mL (≈ 12.5 µM) | MIC (Bacteroides fragilis [5]): 32 µg/mL (≈ 24.9 µM) | MIC (Escherichia coli [6]): 2 µg/mL (≈ 1.56 µM) | MIC (Bacteroides fragilis [7]): 64 µg/mL (≈ 49.9 µM) | MIC (Enterobacter cloacae [8]): 32 µg/mL (≈ 24.9 µM) | MIC [9]: 0.063 µg/mL (≈ 0.0491 µM) | ED50 (Streptococcus pyogenes [10]): 1.25 mg/kg | MIC (Pseudomonas aeruginosa [11]): 64 µg/mL (≈ 49.9 µM) | MIC (Enterobacter cloacae [12]): 32 µg/mL (≈ 24.9 µM) | MIC [13]: 0.063 µg/mL (≈ 0.0491 µM) | MIC (Staphylococcus aureus): 0.063 µg/mL (≈ 0.0491 µM) | MIC (Escherichia coli [14]): 8 µg/mL (≈ 6.23 µM) | MIC (Serratia marcescens [15]): 16 µg/mL (≈ 12.5 µM) | MIC (Shigella sonnei): 8 µg/mL (≈ 6.23 µM) | MIC (Escherichia coli [16]): 8 µg/mL (≈ 6.23 µM) | MIC (Streptococcus pneumoniae): 0.125 µg/mL (≈ 0.0974 µM) | MIC (Shigella dysenteriae): 4 µg/mL (≈ 3.12 µM) | MIC (Proteus mirabilis [17]): 32 µg/mL (≈ 24.9 µM) | MIC (Escherichia coli [18]): 8 µg/mL (≈ 6.23 µM) | MIC (Escherichia coli [19]): 4 µg/mL (≈ 3.12 µM) | MIC (Pseudomonas aeruginosa [20]): 128 µg/mL (≈ 99.8 µM) | MIC (Pseudomonas aeruginosa [21]): 16 µg/mL (≈ 12.5 µM) | MIC (Serratia marcescens [22]): 32 µg/mL (≈ 24.9 µM) | MIC (Klebsiella pneumoniae [23]): 32 µg/mL (≈ 24.9 µM) | MIC (Escherichia coli [24]): 8 µg/mL (≈ 6.23 µM) | MIC (Proteus vulgaris [25]): 32 µg/mL (≈ 24.9 µM) | MIC (Salmonella typhimurium): 16 µg/mL (≈ 12.5 µM) | MIC (Proteus mirabilis [26]): 64 µg/mL (≈ 49.9 µM) | MIC (Bacteroides fragilis [27]): 32 µg/mL (≈ 24.9 µM) | MIC (Proteus vulgaris [28]): 128 µg/mL (≈ 99.8 µM) | MIC (Pseudomonas aeruginosa [29]): 128 µg/mL (≈ 99.8 µM) | MIC (Escherichia coli [30]): 16 µg/mL (≈ 12.5 µM)

NCCN(CCN)CCNC(=O)[C@H]1NC(=O)[C@H]2NC(=O)[C@H](NC(=O)[C@@H]3NC(=O)[C@H]4NC(=O)[C@@H](Cc5ccc(c(Cl)c5)Oc5cc3cc(c5O)Oc3ccc(cc3Cl)[C@H]2O)NC(=O)[C@H](N)c2ccc(O)c(c2)Oc2cc(O)cc4c2)c2ccc(O)c(c2)-c2c(O)cc(O)cc21
MIC (Streptococcus pyogenes [1]): 0.063 µg/mL (≈ 0.0475 µM) | MIC (Streptococcus pyogenes [2]): 0.06 µg/mL (≈ 0.0452 µM) | MIC (Enterococcus faecalis): 0.125 µg/mL (≈ 0.0942 µM) | MIC (Pseudomonas aeruginosa [4]): 8 µg/mL (≈ 6.03 µM) | MIC (Escherichia coli [6]): 1 µg/mL (≈ 0.753 µM) | MIC [9]: 0.063 µg/mL (≈ 0.0475 µM) | ED50 (Streptococcus pyogenes [10]): 1.25 mg/kg | MIC [13]: 0.016 µg/mL (≈ 0.0121 µM) | MIC (Staphylococcus aureus): 0.063 µg/mL (≈ 0.0475 µM) | MIC (Streptococcus pneumoniae): 0.125 µg/mL (≈ 0.0942 µM) | Ka [31]: 75000 M⁻¹ | MIC (Proteus vulgaris [25]): 32 µg/mL (≈ 24.1 µM)

NCCCNCCNCCCNC(=O)[C@H]1NC(=O)[C@H]2NC(=O)[C@H](NC(=O)[C@@H]3NC(=O)[C@H]4NC(=O)[C@@H](Cc5ccc(c(Cl)c5)Oc5cc3cc(c5O)Oc3ccc(cc3Cl)[C@H]2O)NC(=O)[C@H](N)c2ccc(O)c(c2)Oc2cc(O)cc4c2)c2ccc(O)c(c2)-c2c(O)cc(O)cc21
MIC (Streptococcus pyogenes [1]): 0.063 µg/mL (≈ 0.0465 µM) | MIC (Streptococcus pyogenes [2]): 0.06 µg/mL (≈ 0.0443 µM) | MIC (Enterococcus faecalis): 0.125 µg/mL (≈ 0.0922 µM) | MIC (Pseudomonas aeruginosa [4]): 16 µg/mL (≈ 11.8 µM) | MIC (Escherichia coli [6]): 2 µg/mL (≈ 1.48 µM) | MIC [9]: 0.125 µg/mL (≈ 0.0922 µM) | ED50 (Streptococcus pyogenes [10]): 2.87 mg/kg | MIC [13]: 0.063 µg/mL (≈ 0.0465 µM) | MIC (Staphylococcus aureus): 0.125 µg/mL (≈ 0.0922 µM) | MIC (Streptococcus pneumoniae): 0.125 µg/mL (≈ 0.0922 µM) | Ka [31]: 75000 M⁻¹ | MIC (Proteus vulgaris [25]): 64 µg/mL (≈ 47.2 µM)

NCCCCNCCCNC(=O)[C@H]1NC(=O)[C@H]2NC(=O)[C@H](NC(=O)[C@@H]3NC(=O)[C@H]4NC(=O)[C@@H](Cc5ccc(c(Cl)c5)Oc5cc3cc(c5O)Oc3ccc(cc3Cl)[C@H]2O)NC(=O)[C@H](N)c2ccc(O)c(c2)Oc2cc(O)cc4c2)c2ccc(O)c(c2)-c2c(O)cc(O)cc21
MIC (Streptococcus pyogenes [1]): 0.063 µg/mL (≈ 0.0475 µM) | MIC (Streptococcus pyogenes [2]): 0.06 µg/mL (≈ 0.0452 µM) | MIC (Enterococcus faecalis): 0.125 µg/mL (≈ 0.0943 µM) | MIC (Pseudomonas aeruginosa [4]): 8 µg/mL (≈ 6.03 µM) | MIC (Escherichia coli [6]): 2 µg/mL (≈ 1.51 µM) | MIC [9]: 0.063 µg/mL (≈ 0.0475 µM) | ED50 (Streptococcus pyogenes [10]): 0.31 mg/kg | MIC [13]: 0.063 µg/mL (≈ 0.0475 µM) | MIC (Staphylococcus aureus): 0.063 µg/mL (≈ 0.0475 µM) | MIC (Streptococcus pneumoniae): 0.125 µg/mL (≈ 0.0943 µM) | Ka [31]: 75000 M⁻¹ | MIC (Proteus vulgaris [25]): 32 µg/mL (≈ 24.1 µM)

NCCNCCCNCCNC(=O)[C@H]1NC(=O)[C@H]2NC(=O)[C@H](NC(=O)[C@@H]3NC(=O)[C@H]4NC(=O)[C@@H](Cc5ccc(c(Cl)c5)Oc5cc3cc(c5O)Oc3ccc(cc3Cl)[C@H]2O)NC(=O)[C@H](N)c2ccc(O)c(c2)Oc2cc(O)cc4c2)c2ccc(O)c(c2)-c2c(O)cc(O)cc21
MIC (Streptococcus pyogenes [1]): 0.063 µg/mL (≈ 0.047 µM) | MIC (Enterococcus faecalis): 0.125 µg/mL (≈ 0.0932 µM) | MIC (Pseudomonas aeruginosa [4]): 64 µg/mL (≈ 47.7 µM) | MIC (Escherichia coli [6]): 4 µg/mL (≈ 2.98 µM) | MIC [9]: 0.063 µg/mL (≈ 0.047 µM) | MIC [13]: 0.063 µg/mL (≈ 0.047 µM) | MIC (Staphylococcus aureus): 0.063 µg/mL (≈ 0.047 µM) | MIC (Streptococcus pneumoniae): 0.125 µg/mL (≈ 0.0932 µM) | Ka [31]: 75000 M⁻¹ | MIC (Proteus vulgaris [25]): 128 µg/mL (≈ 95.4 µM)
